Source: ChEMBL document CHEMBL1146132, “Synthesis and activity of small molecule GPR40 agonists” (Bioorg Med Chem Lett, 2006)

Columns and labels:
[1] = target: T1, Free fatty acid receptor 1 (Homo sapiens, UniProt O14842); test: Agonist potency at human GPR40 expressed in CHO cells relative to standard by luciferase reporter gene assay; format: functional, cell-based
[2] = target: T1, Free fatty acid receptor 1; test: Agonist potency at human GPR40 expressed in CHO cells; format: functional, cell-based
Procedure, shortened: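 Ten-point dose–response in CHO cells stably expressing human GPR40. Receptor activation was read out by a Gal4/Elk1/luciferase reporter gene. Potency was taken from the curve and reported as pEC50.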

T1 sequence (O14842 whole entry): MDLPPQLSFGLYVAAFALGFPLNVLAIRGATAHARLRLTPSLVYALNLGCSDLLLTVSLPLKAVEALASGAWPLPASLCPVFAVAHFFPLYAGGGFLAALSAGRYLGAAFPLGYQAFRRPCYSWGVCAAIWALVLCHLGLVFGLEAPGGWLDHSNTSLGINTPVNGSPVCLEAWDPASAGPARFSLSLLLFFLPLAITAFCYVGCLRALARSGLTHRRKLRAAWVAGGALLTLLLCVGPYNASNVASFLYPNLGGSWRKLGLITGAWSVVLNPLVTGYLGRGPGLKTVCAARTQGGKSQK

| %max [1] [%] | EC50 [2] [nM] | SMILES |
| --- | --- | --- |
| 10 | > 10000 | Cc1nc(-c2ccc(C(F)(F)F)cc2)sc1CNc1ccc(C(=O)O)cc1 |
| 84 | 324 | O=C(O)CSc1ccc(NCc2cccc(Oc3ccccc3)c2)cc1 |
| 109 | 58.9 | Cc1nc(-c2ccc(C(F)(F)F)cc2)sc1CNc1ccc(C(C)CC(=O)O)cc1 (configuration not stated) |
| – | 2.45 | Cc1nc(-c2ccc(C(F)(F)F)cc2)sc1CNc1ccc([C@H]2C[C@@H]2C(=O)O)cc1 (stereo in doubt; 10B) [listing 1 of 2 here] |
| 76 | 145 | O=C(O)/C=C/c1ccc(NCc2cccc(Oc3ccccc3)c2)cc1 |
| 64 | 562 | O=C(O)[C@@H]1C[C@H]1c1ccc(NCc2cccc(Oc3ccccc3)c2)cc1 |
| 80 | 4.47 | Cc1nc(-c2ccc(C(F)(F)F)cc2)sc1CNc1ccc([C@H]2C[C@@H]2C(N)=O)cc1 |
| 95 | 36.3 | Cc1nc(-c2ccc(C(F)(F)F)cc2)sc1CNc1ccc(/C=C/C(=O)O)cc1 |
| 100 | 288 | Cc1nc(-c2ccc(C(F)(F)F)cc2)sc1CNc1ccc(OCC(=O)O)cc1 |
| 81 | – | Cc1nc(-c2ccc(C(F)(F)F)cc2)sc1CNc1ccc([C@H]2C[C@@H]2C(=O)O)cc1 (stereo in doubt; 10B) [listing 2 of 2 here] |
| 55 | 9.12 | Cc1nc(-c2ccc(C(F)(F)F)cc2)sc1CNc1ccc([C@H]2C[C@@H]2C(=O)NC2CCC2)cc1 |
| 18 | > 10000 | Cc1nc(-c2ccc(C(F)(F)F)cc2)sc1CNc1ccc(CC(=O)O)cc1 |
| 88 | – | O=C(O)[C@H]1C[C@@H]1c1ccc(NCc2cccc(Oc3ccccc3)c2)cc1 (stereo in doubt; 14A) [listing 1 of 2 here] |
| – | 11 | Cc1nc(-c2ccc(C(F)(F)F)cc2)sc1CNc1ccc([C@H]2C[C@@H]2C(=O)NC(C)C)cc1 (stereo in doubt; 24B) [listing 1 of 2 here] |
| 108 | 67.6 | Cc1nc(-c2ccc(C(F)(F)F)cc2)sc1CNc1ccc(CCC(=O)O)cc1 |
| – | 4.9 | Cc1nc(-c2ccc(C(F)(F)F)cc2)sc1CNc1ccc([C@H]2C[C@@H]2C(=O)O)cc1 (stereo in doubt; 14B) [listing 1 of 2 here] |
| – | 14.1 | Cc1nc(-c2ccc(C(F)(F)F)cc2)sc1CNc1ccc([C@H]2C[C@@H]2C(=O)NC(C)C)cc1 (stereo in doubt; 22B) [listing 1 of 2 here] |
| 44 | > 10000 | Cc1nc(-c2ccc(C(F)(F)F)cc2)sc1CNc1ccc(CCCC(=O)O)cc1 |
| 68 | 51.3 | NC(=O)CCc1ccc(NCc2cccc(Oc3ccccc3)c2)cc1 |
| 50 | 174 | CN(C)C(=O)CCc1ccc(NCc2cccc(Oc3ccccc3)c2)cc1 |
| 68 | 302 | Cc1nc(-c2ccc(C(F)(F)F)cc2)sc1CNc1ccc([C@@H]2C[C@@H]2C(=O)O)cc1 |
| 46 | 115 | O=C(CCc1ccc(NCc2cccc(Oc3ccccc3)c2)cc1)N1CCCC1 |
| 72 | – | O=C(O)[C@H]1C[C@@H]1c1ccc(NCc2cccc(Oc3ccccc3)c2)cc1 (stereo in doubt; 10A) [listing 1 of 2 here] |
| 52 | 204 | Cc1nc(-c2ccc(C(F)(F)F)cc2)sc1CNc1ccc([C@H]2C[C@@H]2C(=O)NC2CCNC2)cc1 (some centres not stated) |

| %max [1] [%] | EC50 [2] [nM] | SMILES |
| --- | --- | --- |
| 100 | 355 | Cc1nc(-c2ccc(C(F)(F)F)cc2)sc1CNc1ccc(CC(C)C(=O)O)cc1 (configuration not stated) |
| 69 | – | Cc1nc(-c2ccc(C(F)(F)F)cc2)sc1CNc1ccc([C@H]2C[C@@H]2C(=O)NC(C)C)cc1 (stereo in doubt; 22B) [listing 2 of 2 here] |
| 66 | 39.8 | CC(C)NC(=O)CCc1ccc(NCc2cccc(Oc3ccccc3)c2)cc1 |
| 71 | – | Cc1nc(-c2ccc(C(F)(F)F)cc2)sc1CNc1ccc([C@H]2C[C@@H]2C(=O)NC(C)C)cc1 (stereo in doubt; 24B) [listing 2 of 2 here] |
| 86 | 64.6 | O=C(O)CCc1ccc(NCc2cccc(Oc3ccccc3)c2)cc1 [GW9508] |
| 84 | 100 | Cc1nc(-c2ccc(C(F)(F)F)cc2)sc1CNc1ccc(CCC(=O)NC(C)C)cc1 |
| 89 | – | Cc1nc(-c2ccc(C(F)(F)F)cc2)sc1CNc1ccc([C@H]2C[C@@H]2C(=O)O)cc1 (stereo in doubt; 14B) [listing 2 of 2 here] |
| 70 | 100 | CC(Cc1ccc(NCc2cccc(Oc3ccccc3)c2)cc1)C(=O)O (configuration not stated) |
| 90 | 14.8 | O=C(NO)[C@H]1C[C@@H]1c1ccc(NCc2cccc(Oc3ccccc3)c2)cc1 |
| – | 13.5 | O=C(O)[C@H]1C[C@@H]1c1ccc(NCc2cccc(Oc3ccccc3)c2)cc1 (stereo in doubt; 10A) [listing 2 of 2 here] |
| 59 | 1120 | O=C(O)CCCc1ccc(NCc2cccc(Oc3ccccc3)c2)cc1 |
| 42 | 53.7 | Cc1nc(-c2ccc(C(F)(F)F)cc2)sc1CNc1ccc([C@H]2C[C@@H]2C(=O)N[C@H](C)c2ccccc2)cc1 |
| 36 | > 10000 | O=C(O)Cc1ccc(NCc2cccc(Oc3ccccc3)c2)cc1 |
| 14 | > 10000 | CC(C)(Oc1ccc(NCc2cccc(Oc3ccccc3)c2)cc1)C(=O)O |
| 88 | 12.9 | Cc1nc(-c2ccc(C(F)(F)F)cc2)sc1CNc1ccc(CCC(N)=O)cc1 |
| 84 | 2040 | O=C(O)COc1ccc(NCc2cccc(Oc3ccccc3)c2)cc1 |
| 62 | 12.6 | CC(C)NC(=O)[C@H]1C[C@@H]1c1ccc(NCc2cccc(Oc3ccccc3)c2)cc1 |
| 49 | 66.1 | Cc1nc(-c2ccc(C(F)(F)F)cc2)sc1CNc1ccc([C@H]2C[C@@H]2C(=O)N(C)C)cc1 |
| 67 | 49 | CNC(=O)CCc1ccc(NCc2cccc(Oc3ccccc3)c2)cc1 |
| 78 | 6.92 | Cc1nc(-c2ccc(C(F)(F)F)cc2)sc1CNc1ccc([C@H]2C[C@@H]2C(=O)NO)cc1 |
| 86 | > 10000 | O=C(O)c1ccc(NCc2cccc(Oc3ccccc3)c2)cc1 |
| 83 | 126 | CC(CC(=O)O)c1ccc(NCc2cccc(Oc3ccccc3)c2)cc1 (configuration not stated) |
| – | 12.3 | O=C(O)[C@H]1C[C@@H]1c1ccc(NCc2cccc(Oc3ccccc3)c2)cc1 (stereo in doubt; 14A) [listing 2 of 2 here] |
